This note sets out measurements from ChEMBL document CHEMBL1909618, “Non-steroidal dissociated glucocorticoid agonists: indoles as A-ring mimetics and function-regulating pharmacophores” (Bioorg Med Chem Lett, 2011).

For assay [1], the target named is T1, Glucocorticoid receptor (Homo sapiens) (UniProt P04150).
T1 sequence (whole entry): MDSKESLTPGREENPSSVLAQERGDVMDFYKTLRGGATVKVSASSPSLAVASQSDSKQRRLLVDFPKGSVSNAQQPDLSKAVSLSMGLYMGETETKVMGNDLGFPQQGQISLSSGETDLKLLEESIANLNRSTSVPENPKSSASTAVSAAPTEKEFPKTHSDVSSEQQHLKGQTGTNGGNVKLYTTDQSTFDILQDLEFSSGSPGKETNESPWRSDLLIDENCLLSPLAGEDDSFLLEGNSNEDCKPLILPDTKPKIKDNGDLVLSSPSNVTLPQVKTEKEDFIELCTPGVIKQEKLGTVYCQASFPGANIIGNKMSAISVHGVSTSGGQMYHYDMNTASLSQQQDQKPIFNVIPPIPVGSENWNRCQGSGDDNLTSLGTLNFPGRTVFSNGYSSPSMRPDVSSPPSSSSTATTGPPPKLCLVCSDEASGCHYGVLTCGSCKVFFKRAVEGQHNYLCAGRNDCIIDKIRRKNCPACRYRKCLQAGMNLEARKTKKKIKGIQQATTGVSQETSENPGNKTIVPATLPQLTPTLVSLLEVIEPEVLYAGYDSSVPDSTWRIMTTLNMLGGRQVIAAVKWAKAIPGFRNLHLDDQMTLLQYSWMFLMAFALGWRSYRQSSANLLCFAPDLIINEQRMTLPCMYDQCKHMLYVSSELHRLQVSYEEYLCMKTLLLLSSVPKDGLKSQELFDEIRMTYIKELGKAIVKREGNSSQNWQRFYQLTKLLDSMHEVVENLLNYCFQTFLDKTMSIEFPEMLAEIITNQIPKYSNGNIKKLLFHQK
The assay can be described thus: Agonist activity at glucocorticoid receptor in HFF assessed as inhibition of IL1-induced IL-6 production after 18 to 24 hrs relative to Dexamethasone. The class given is functional. The procedure, abridged: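 Human foreskin fibroblasts stimulated with IL-1 (1 ng/mL) in the presence of test compound, incubated at 37 °C for 18–24 h. IL-6 in the culture medium was quantified by electrochemiluminescence, DELFIA or ELISA. IC50 and % maximal efficacy were reported.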

For assay [2], the target named is T2, Glucocorticoid receptor (Homo sapiens, UniProt P04150).
T2 sequence (P04150 whole entry): T1 sequence (whole entry)
The assay can be described thus: Transactivation activity of glucocorticoid receptor in HFF assessed as induction of aromatase activity by measuring beta-estradiol activity after 18 to 24 hrs by ELISA. To be noted: read-out: EC50.

The target in assay [3] is T1, Glucocorticoid receptor (Homo sapiens). Description: Transactivation activity of glucocorticoid receptor in HFF assessed as induction of aromatase activity by measuring beta-estradiol activity after 18 to 24 hrs by ELISA relative to Dexamethasone. (In general: In an ELISA, binding on a coated surface is turned into a signal by an enzyme label.)
The next assay has as its system Mus musculus. Description: Antiinflammatory activity in mouse plasma assessed as inhibition of LPS-induced TNFalpha production at 10 mg/kg, po administered 1 hr before LPS challenge measured after 1 hr. Format: functional. In a few lines:
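Mice received compound orally in Cremophor RH 1 h before LPS challenge. Plasma TNF-α was measured 1 h after challenge. n = 8 per group; doses were 3 and 10 mg/kg.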

In assay [4] the target is T2, Glucocorticoid receptor. Description: Displacement of tetramethylrhodamine-labeled Dexamethasone from human recombinant glucocorticoid receptor expressed in baculovirus infected insect cells by fluorescence polarization assay. In general terms: Fluorescence polarisation rises when a labelled molecule tumbles more slowly, as on binding a larger partner.
The target in a further assay is T3, Progesterone receptor (Homo sapiens, UniProt P06401).
T3 sequence (P06401 whole entry): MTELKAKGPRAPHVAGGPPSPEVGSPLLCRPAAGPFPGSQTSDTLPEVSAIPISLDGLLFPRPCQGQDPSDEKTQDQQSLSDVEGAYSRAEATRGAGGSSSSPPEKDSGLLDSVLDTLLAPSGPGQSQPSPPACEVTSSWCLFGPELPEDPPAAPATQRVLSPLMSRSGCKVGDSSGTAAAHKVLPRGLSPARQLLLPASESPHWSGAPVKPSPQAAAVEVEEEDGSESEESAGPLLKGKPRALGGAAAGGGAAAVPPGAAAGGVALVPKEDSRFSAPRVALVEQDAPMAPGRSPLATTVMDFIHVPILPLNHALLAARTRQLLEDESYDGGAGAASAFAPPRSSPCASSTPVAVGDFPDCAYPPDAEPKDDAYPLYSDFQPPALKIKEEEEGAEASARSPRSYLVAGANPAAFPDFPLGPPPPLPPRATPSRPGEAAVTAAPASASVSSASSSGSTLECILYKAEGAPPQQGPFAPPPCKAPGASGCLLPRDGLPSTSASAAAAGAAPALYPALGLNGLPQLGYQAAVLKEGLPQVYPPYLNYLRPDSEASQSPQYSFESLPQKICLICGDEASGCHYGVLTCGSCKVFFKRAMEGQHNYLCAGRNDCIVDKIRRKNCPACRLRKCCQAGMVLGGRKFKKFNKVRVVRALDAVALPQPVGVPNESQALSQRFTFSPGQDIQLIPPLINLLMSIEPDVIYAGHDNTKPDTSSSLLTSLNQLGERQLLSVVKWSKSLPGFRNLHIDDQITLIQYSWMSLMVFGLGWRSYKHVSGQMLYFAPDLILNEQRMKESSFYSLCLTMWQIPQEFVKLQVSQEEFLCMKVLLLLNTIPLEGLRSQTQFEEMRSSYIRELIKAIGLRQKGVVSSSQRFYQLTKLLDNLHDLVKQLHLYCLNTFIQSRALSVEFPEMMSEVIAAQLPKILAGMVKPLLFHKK
Description: Displacement of tetramethylrhodamine-labeled RU-486 from human recombinant progesterone receptor expressed in baculovirus infected insect cells by fluorescence polarization assay. In a few lines: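 Fluorescence polarization competition assays with recombinant human receptors in lysates of baculovirus-infected insect cells. Reactions contained 1% DMSO and ran 1 h at room temperature.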

The target in assay [5] is T2, Glucocorticoid receptor. The assay can be described thus: Agonist activity at glucocorticoid receptor in HFF assessed as inhibition of IL1-induced IL-6 production after 18 to 24 hrs. Format: functional.

`COc1ccc(F)cc1C(C)(C)C[C@@](O)(Cc1cc2ccccc2[nH]1)C(F)(F)F`: the Efficacy in assay [1] stood at 87%; in assay [3], 98%. Besides, the EC50 on Glucocorticoid receptor [2] was determined as 18 nM. For the same compound, in the assay on Mus musculus, the inhibition in vivo at 10 mg/kg was 35%. Moreover, the IC50 worked out at 10 nM on Glucocorticoid receptor [4], 207 nM at Progesterone receptor and 6 nM on Glucocorticoid receptor [5].

For the compound `CC(C)(C[C@@](O)(Cc1cc2ccc(C#N)cc2[nH]1)C(F)(F)F)c1cc(S(C)(=O)=O)cc2c1OCC2`, the Efficacy in assay [1] came out at 88%; in assay [3] it was 74%. Besides, on Glucocorticoid receptor [2], the concentration giving a half-maximal response (EC50) came to 120 nM. Further, the inhibition in vivo at 10 mg/kg with Mus musculus is 88%. In addition, the IC50 on Glucocorticoid receptor [4] is 2 nM; at Progesterone receptor it was 745 nM; at Glucocorticoid receptor [5], 28 nM.

As usually defined, the EC50 is the concentration at which the effect is half-maximal. What is called inhibition in vivo is how much of the control response was suppressed. As usually defined, the IC50 is the concentration needed to halve the response being measured.
